In brackets after ≈: the same amount, converted by molar mass.
What was measured:
Homo sapiens [1] = species on record: Homo sapiens; test: Toxicity in methicillin-resistant Staphylococcus aureus-infected human with complicated skin and skin structure infection assessed as rash; format: organism-based; conditions: in vivo
Summary of the method: (§1)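 Safety population: randomized patients given at least one dose of IV study drug (500 mg every 12 h, 1-h infusion, 7–14 days) or vancomycin 1 g every 12 h, double-blind. Adverse events, including deaths, were recorded during treatment and follow-up. Laboratory values were compared between baseline and end of therapy.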

Staphylococcus aureus [2] = test: Antibacterial activity against methicillin-resistant Staphylococcus aureus clinical isolate; format: functional
Summary of the method: (§2)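 Duplicate baseline isolates from the infection site were tested centrally for susceptibility on customized TREK broth panels by CLSI methods. Identification was by coagulase and API testing. Staphylococci were typed for mecA and PVL genes by multiplex analysis.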

Staphylococcus aureus [3] = test: Antibacterial activity against methicillin-resistant Staphylococcus aureus infected in human with complicated skin and skin structure infection assessed as cure rate at test-of-cure visit; format: functional
Homo sapiens [4] = species on record: Homo sapiens; test: Toxicity in methicillin-resistant Staphylococcus aureus-infected human with complicated skin and skin structure infection assessed as headache; format: organism-based; conditions: in vivo; summary of the method: as §1
Homo sapiens [5] = species on record: Homo sapiens; test: Toxicity in methicillin-resistant Staphylococcus aureus-infected human with complicated skin and skin structure infection assessed as vomiting; format: organism-based; conditions: in vivo; summary of the method: as §1
Homo sapiens [6] = species on record: Homo sapiens; test: Toxicity in methicillin-resistant Staphylococcus aureus-infected human with complicated skin and skin structure infection assessed as diarrhea; format: organism-based; conditions: in vivo; summary of the method: as §1
Homo sapiens [7] = species on record: Homo sapiens; test: Toxicity in methicillin-resistant Staphylococcus aureus-infected human with complicated skin and skin structure infection assessed as dysgeusia; format: organism-based; conditions: in vivo; summary of the method: as §1
Staphylococcus aureus [8] = test: Antibacterial activity against methicillin-susceptible Staphylococcus aureus infected in human with complicated skin and skin structure infection assessed as cure rate at test-of-cure visit; format: functional
Staphylococcus aureus [9] = test: Antibacterial activity against methicillin-susceptible Staphylococcus aureus; format: functional; summary of the method: as §2
Homo sapiens [10] = species on record: Homo sapiens; test: Toxicity in methicillin-resistant Staphylococcus aureus-infected human with complicated skin and skin structure infection assessed as dizziness; format: organism-based; conditions: in vivo; summary of the method: as §1
Homo sapiens [11] = species on record: Homo sapiens; test: Toxicity in methicillin-resistant Staphylococcus aureus-infected human with complicated skin and skin structure infection assessed as nausea; format: organism-based; conditions: in vivo; summary of the method: as §1
Staphylococcus aureus [12] = test: Antibacterial activity against methicillin-resistant Staphylococcus aureus PVL positive isolate infected in human with complicated skin and skin structure infection assessed as cure rate at test-of-cure visit; format: functional
Homo sapiens [13] = species on record: Homo sapiens; test: Toxicity in methicillin-resistant Staphylococcus aureus-infected human with complicated skin and skin structure infection assessed as constipation; format: organism-based; conditions: in vivo; summary of the method: as §1
Staphylococcus aureus [14] = test: Antibacterial activity against methicillin-resistant Staphylococcus aureus infected in human with complicated skin and skin structure infection assessed as cure rate at test-of-cure visit in presence of C-reactive protein; format: functional
Homo sapiens [15] = species on record: Homo sapiens; test: Toxicity in methicillin-resistant Staphylococcus aureus-infected human with complicated skin and skin structure infection assessed as pruritus; format: organism-based; conditions: in vivo; summary of the method: as §1
Staphylococcus aureus [16] = test: Antibacterial activity against methicillin-resistant Staphylococcus aureus infected in human with infections extending to fascia or muscle assessed as cure rate at test-of-cure visit; format: functional, Muscle tissue
Staphylococcus aureus [17] = test: Antibacterial activity against methicillin-resistant Staphylococcus aureus; format: functional; summary of the method: as §2
Homo sapiens [18] = species on record: Homo sapiens; test: Toxicity in methicillin-resistant Staphylococcus aureus-infected human assessed as death; format: organism-based; conditions: in vivo; summary of the method: as §1

Row | Compound | Activity (Homo sapiens [1]) | MIC50 (Staphylococcus aureus [2]) | MIC90 (Staphylococcus aureus [2]) | Activity (Staphylococcus aureus [3]) | Activity (Homo sapiens [4]) | Activity (Homo sapiens [5]) | Activity (Homo sapiens [6]) | Activity (Homo sapiens [7]) | Activity (Staphylococcus aureus [8]) | MIC50 (Staphylococcus aureus [9]) | MIC90 (Staphylococcus aureus [9]) | Activity (Homo sapiens [10]) | Activity (Homo sapiens [11]) | Activity (Staphylococcus aureus [12]) | Activity (Homo sapiens [13]) | Activity (Staphylococcus aureus [14]) | Activity (Homo sapiens [15]) | Activity (Staphylococcus aureus [16]) | MIC90 (Staphylococcus aureus [17]) | Activity (Homo sapiens [18])
1 | CN[C@H](CC(C)C)C(=O)N[C@H]1C(=O)N[C@@H](CC(N)=O)C(=O)N[C@H]2C(=O)N[C@H]3C(=O)N[C@H](C(=O)N[C@H](C(=O)O)c4cc(O)cc(O)c4-c4cc3ccc4O)[C@H](O)c3ccc(c(Cl)c3)Oc3cc2cc(c3O[C@@H]2O[C@H](CO)[C@@H](O)[C@H](O)[C@H]2O[C@H]2C[C@](C)(N)[C@H](O)[C@H](C)O2)Oc2ccc(cc2Cl)[C@H]1O [VANCOMYCIN] | 3% | 0.5 µg/mL (≈ 0.345 µM) | 1 µg/mL (≈ 0.69 µM) | 90% | 6% | 4% | 4% | 1% | 96.4% | 0.5 µg/mL (≈ 0.345 µM) | 1 µg/mL (≈ 0.69 µM) | 2% | 8% | 84.6% | 3% | 87.5% | 6% | 85.7% |  | 
2 | Nc1nc(/C(=N/O)C(=O)N[C@@H]2C(=O)N3C(C(=O)O)=C(/C=C4\CCN([C@@H]5CCNC5)C4=O)CS[C@H]23)ns1 [CEFTOBIPROLE] | 2% | 0.5 µg/mL (≈ 0.935 µM) | 2 µg/mL (≈ 3.74 µM) | 91.8% | 7% | 7% | 5% | 8% | 96% | 0.25 µg/mL (≈ 0.468 µM) | 0.5 µg/mL (≈ 0.935 µM) | 4% | 14% | 93.1% | 4% | 86.9% | 3% | 90.5% | ≤ 2 µg/mL | Non-toxic

From ChEMBL document CHEMBL1152989, “Results of a double-blind, randomized trial of ceftobiprole treatment of complicated skin and skin structure infections caused by gram-positive bacteria” (Antimicrob Agents Chemother, 2008)
